Bioassay records deposited in PubChem BioAssay by The Scripps Research Institute Molecular Screening Center.
GPR7 antag: GPR7 receptor antagonists, primary screen, cell-based, fluorescence, single concentration | GPR7-expressing cells, fluorescence antagonist assay | inhibition, % at 4.4 µM | 1.1% of 290,000 active | AID 1861, 2009; in the data active means inhibition above about 16%, passing the limit was not always enough;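 further: cells stimulated with the agonist NPW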
OX1R antag-1: antagonists of human orexin 1 receptor (OX1R); 1.8% of 330,000 active; inhibition, % at 6.6 µM; OX1R-expressing cells, FRET antagonist read-out; Orexin/Hypocretin receptor type 1 (Homo sapiens), O43613; AID 485270, 2010; in the data active means inhibition mostly above about 38%, no sharp cut-off; inactive means mostly below about 40%
Target sequence (O43613 whole entry, looked up): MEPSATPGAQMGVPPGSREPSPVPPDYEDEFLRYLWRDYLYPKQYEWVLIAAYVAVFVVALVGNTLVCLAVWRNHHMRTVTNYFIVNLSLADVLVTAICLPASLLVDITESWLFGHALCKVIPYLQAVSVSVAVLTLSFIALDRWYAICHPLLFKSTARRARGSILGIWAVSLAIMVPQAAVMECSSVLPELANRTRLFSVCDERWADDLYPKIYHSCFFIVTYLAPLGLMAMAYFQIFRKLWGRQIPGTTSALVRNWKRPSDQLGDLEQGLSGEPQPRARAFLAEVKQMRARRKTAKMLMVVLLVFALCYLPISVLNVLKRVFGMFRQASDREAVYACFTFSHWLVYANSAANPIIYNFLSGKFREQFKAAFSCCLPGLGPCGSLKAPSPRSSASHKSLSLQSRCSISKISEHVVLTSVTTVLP
CHO parental Ca: ATP-evoked calcium signal inhibitors, parental CHO, primary screen, counter-screen for OX1R antagonist project, cell-based, fluorescence, Fluo-8 calcium dye | parental CHO-K1, ATP-induced calcium, Fluo-8 fluorescence | inhibition, % at 5.6 µM | 0.63% of 330,000 active;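 active means inhibition above that plate's mean sample inhibition plus 3 SD, cut at about 26% in these data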
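Material – parental CHO cells · Reagent – ATP stimulus · Compound – single nominal dose of 5.6 µM per compound · Detection – Fluo-8 fluorescence · Read-out basis – percent inhibition of calcium signal · Controls – ATP-challenged DMSO wells low, unchallenged DMSO wells high · Repeats – no replicates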
TAAR1 ag: human TAAR1 agonists, primary screen, Fluo-8 calcium fluorescence, CHO RD-HGA16 cells. AID 624467, 2012. vehicle wells 0%, saturating PEA agonist 100%. activation, % at 3 µM. Trace amine-associated receptor 1 (Homo sapiens), Q96RJ0. 0.99% of 360,000 active;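 active means activation above the mean activation of all test compounds in the run plus 3 SD, cut at about 38% in these data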
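Signal – calcium-sensitive Fluo-8 signal, excitation 470-495, emission 515-575 nm · System – RD-HGA16 (CHO) cells co-expressing Gα16 and hTAAR1 · Incubation – 17-24 h seeding, 75 min 37 °C dye, 30 min RT · Compound dosing – 3 µM single concentration · Repeats – no replicates (n 1)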
TAAR1 antagonist: human TAAR1 antagonists, primary screen, Fluo-8 calcium fluorescence, CHO RD-HGA16 cells; Trace amine-associated receptor 1 (Homo sapiens), Q96RJ0; antagonist; inhibition, % at 3 µM; 1.5% of 360,000 active;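 active means inhibition above a per-plate cutoff, the mean inhibition of test compounds on that plate plus 3 SD, cut at about 49% in these data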
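System: RD-HGA16 CHO cells with stable hTAAR1 and Gα16 | Probe or stimulus: EC80 β-phenethylamine stimulus | Dosing: 3 µM, single point | Times: Dye loading 75 min at 37 °C, then 30 min room temperature | Measured by: Fluo-8 calcium-sensitive fluorescence | Read-out basis: % inhibition of agonist calcium response | Replicates: n of 1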
OX1R antag-2: OX1R (HCRTR1) antagonists, primary screen, fluorescence, CHO/OX1R cells, Fluo-8 calcium, orexin A | Orexin/Hypocretin receptor type 1 (Homo sapiens), O43613 | Fluo-8 calcium fluorescence | inhibition, % at 5 µM | 0.43% of 330,000 active | AID 434989, 2010;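 active means inhibition above its plate's threshold, mean inhibition of all tested compounds on the plate plus 3 SD, cut at about 37% in these data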
Of the large screens only hits and unclear results are named; the others gave an inactive call. Shown are actives, neighbours in structure and some others; about 4.6% of the full set was active somewhere.

COc1ccc(-n2nnnc2C(c2ccccc2)N2CCC(n3c(=O)[nH]c4ccccc43)CC2)cc1 (stereo not drawn)	TAAR1 antagonist 67 (no result: GPR7 antag, OX1R antag-1, CHO parental Ca, OX1R antag-2)
O=c1[nH]c2ccccc2n1C1CCN(C(c2ccccc2OC(F)(F)F)c2nnnn2-c2ccc3c(c2)OCCO3)CC1 (stereo not drawn)	TAAR1 antagonist 52 (no result: GPR7 antag, OX1R antag-1, CHO parental Ca, OX1R antag-2)
COc1ccc(-n2nnnc2C(c2cccc(OC)c2OC)N2CCC(n3c(=O)[nH]c4ccccc43)CC2)cc1 (stereo not drawn)	TAAR1 antagonist 56 (no result: GPR7 antag, OX1R antag-1, CHO parental Ca, OX1R antag-2)
CSCCC(c1nnnn1C1CCCC1)N1CCC2(CC1)C(=O)NCN2c1ccccc1 (stereo not drawn)	none (no result: GPR7 antag, OX1R antag-1, CHO parental Ca, OX1R antag-2)
O=C(NCCN1CCC2(CC1)C(=O)NCN2c1ccccc1)c1cccnc1Cl	none (no result: GPR7 antag, OX1R antag-1, CHO parental Ca, OX1R antag-2)
CCC(=NCc1ccc2c(c1)OCO2)c1c(O)n(C2CCCCC2)c(=O)[nH]c1=O	CHO parental Ca 26
COc1ccc(CCNC(=O)c2c(N)n(CCN3CCOCC3)c3nc4ccccc4nc23)cc1	none
CCOc1ccc(-c2c(C)n(-c3ccc(OCC)cc3)c3[n+]2CCCCC3)cc1	GPR7 antag 46, CHO parental Ca 40
O=c1[nH]c2ccccc2n1C1CCN(C(CCc2ccccc2)c2nnnn2C2CCCC2)CC1 (stereo not drawn)	TAAR1 antagonist 56 (no result: GPR7 antag, OX1R antag-1, CHO parental Ca, OX1R antag-2)
O=C(C[N+]12CCC(CC1)C(OC(=O)c1ccccc1)C2)c1ccc([N+](=O)[O-])cc1 (stereo not drawn)	OX1R antag-1 70
O=C1NC(=O)N(CC2CCCO2)C(=O)/C1=C/c1cccs1 (stereo not drawn)	none
COc1cccc(C(c2nnnn2-c2ccc3c(c2)OCCO3)N2CCC(n3c(=O)[nH]c4ccccc43)CC2)c1OC (stereo not drawn)	TAAR1 ag 51, TAAR1 antagonist 79 (no result: GPR7 antag, OX1R antag-1, CHO parental Ca, OX1R antag-2)
O=C(C[N+]12CCC(CC1)C(CO)C2)c1ccc([N+](=O)[O-])cc1 (stereo not drawn)	OX1R antag-1 59
COc1ccc(NP(=O)(Oc2ccc(Cl)cc2)Oc2ccc(Cl)cc2)cc1OC	none
CCN(CC)c1ccc(/C=C2/C(=O)NC(=O)N(CC3CCCO3)C2=O)cc1 (stereo not drawn)	TAAR1 ag 42
CN(CC1COc2ccccc2O1)c1nc(-c2cccnc2)nc2ccccc12 (stereo not drawn)	OX1R antag-1 74
CC1=C(O)C(=O)C=C2C1=CC=C1C2(C)CCC2(C)C3CC(C)(C(=O)O)CCC3(C)CCC12C (stereo not drawn)	TAAR1 ag 41, TAAR1 antagonist 74 (no result: GPR7 antag, OX1R antag-1, CHO parental Ca, OX1R antag-2)
O=c1[nH]c2ccccc2n1C1CCN(C(c2cccc3ccccc23)c2nnnn2Cc2ccccc2)CC1 (stereo not drawn)	TAAR1 antagonist 50 (no result: GPR7 antag, OX1R antag-1, CHO parental Ca, OX1R antag-2)
COc1ccc(C(c2nnnn2-c2c(C)cccc2C)N2CCC(n3c(=O)[nH]c4ccccc43)CC2)cc1 (stereo not drawn)	none (no result: GPR7 antag, OX1R antag-1, CHO parental Ca, OX1R antag-2)
Cc1c(CCC(=O)N2C[C@H]3C[C@@H](C2)c2cccc(=O)n2C3)c(=O)oc2c(C)c(O)ccc12	none (no result: GPR7 antag, OX1R antag-1, CHO parental Ca, OX1R antag-2)
CC1(C)CC2CCC(O)C2C(CCO)N1 (stereo not drawn)	none (no result: GPR7 antag, OX1R antag-1, CHO parental Ca, OX1R antag-2)
O=C(CSC1c2ccccc2-c2ccccc21)N/N=C/c1ccccc1O	OX1R antag-1 60
Cc1ccccc1-n1c(O)c(/C=C2/C(c3ccccc3)=Nc3ccccc32)c(=O)[nH]c1=O	GPR7 antag 29
C[n+]1c(-c2ccccc2)c2cc(N)ccc2c2ccc(N)cc21	OX1R antag-1 51
CCCNC(=O)Cn1cnc2sc(C(=O)N3CCC4(CC3)OCCO4)c(C)c2c1=O	none
COC(=O)c1ccc(CN2CCN(Cc3ccccc3)CC2)cc1	none
CNCCCc1ccccc1	TAAR1 ag 43
O=[N+]([O-])c1oc2ccc3ccccc3c2c1CCO	none (no result: GPR7 antag, OX1R antag-1, CHO parental Ca, OX1R antag-2)
